Results taken from ChEMBL document CHEMBL3046382, “Synthesis and insecticidal activities and SAR studies of novel benzoheterocyclic diacylhydrazine derivatives” (2009).
≈ marks a conversion by molar mass, not a printed value.

Legend:
Assay type in all cases: functional
[1] = tested on: Culicidae; test: Toxicity against fourth-instar larvae of Culex pipiens pallens assessed as mortality at 0.5 mg/kg measured after 7 to 10 days
Outline: (§1)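 For each concentration, 1 mL of dilution was added to 99 mL water and 20 fourth-instar larvae introduced. Percentage mortality assessed 7–10 days after treatment.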

[2] = tested on: Culicidae; test: Toxicity against fourth-instar larvae of Culex pipiens pallens assessed as mortality at 1 mg/kg measured after 7 to 10 days; outline: as §1
[3] = tested on: Culicidae; test: Toxicity against fourth-instar larvae of Culex pipiens pallens assessed as mortality at 2 mg/kg measured after 7 to 10 days; outline: as §1
[4] = tested on: Mythimna separata; test: Stomach toxicity in fourth-instar Mythimna separata (Oriental armyworm) larvae in compound treated corn leaves assessed as mortality at 10 mg/kg measured after 4 days; conditions: 96 h
[5] = tested on: Mythimna separata; test: Stomach toxicity in fourth-instar Mythimna separata (Oriental armyworm) larvae in compound treated corn leaves assessed as mortality at 25 mg/kg measured after 4 days; conditions: 96 h
[6] = tested on: Mythimna separata; test: Stomach toxicity in fourth-instar Mythimna separata (Oriental armyworm) larvae in compound treated corn leaves assessed as mortality at 50 mg/kg measured after 4 days; conditions: 96 h
[7] = tested on: Mythimna separata; test: Stomach toxicity in fourth-instar Mythimna separata (Oriental armyworm) larvae in compound treated corn leaves assessed as mortality at 100 mg/kg measured after 4 days; conditions: 96 h
[8] = tested on: Mythimna separata; test: Stomach toxicity in fourth-instar Mythimna separata(Oriental armyworm) larvae in compound treated corn leaves assessed as mortality at 200 mg/kg measured after 4 days; conditions: 96 h
[9] = tested on: Ostrinia nubilalis; test: Stomach toxicity in Ostrinia nubilalis (European corn borer) in compound treated corn leaves assessed as mortality measured after 4 days by leaf-dip method; conditions: for LC50: Ostrinia nubilalis, 96 h
Outline: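 Corn leaf disks (about 5 cm) dipped 3–5 s in test solution, air-dried, and placed singly in 7 cm glass vessels. Each disk given 10 third-instar larvae. Acetone-treated leaves as control, four replicates. Percentage mortality at 4 days; LC50 and LC95 derived.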

[10] = tested on: Helicoverpa armigera; test: Contact toxicity in Helicoverpa armigera assessed as mortality at 1000 mg/L by topical application measured after 4 days […]
Outline: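 Third-instar larvae; compounds in acetone at 1000 mg L⁻¹, 0.5 μL applied to the thoracic tergite by microapplicator. Larvae then returned to standard rearing conditions. Percentage mortality scored 4 days after treatment.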

[11] = tested on: Helicoverpa armigera; test: Stomach toxicity in Helicoverpa armigera in compound treated corn leaves assessed as mortality at 1000 mg/L measured after 4 days by leaf-dip method
Outline: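 Corn leaves dipped in acetone solution at 1000 mg L⁻¹ and air-dried. Each treated disk placed singly in a 24-hole box and given 10 third-instar larvae. Percentage mortality scored after 4 days.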

[12] = tested on: Plutella xylostella; test: Contact toxicity in fourth-instar Plutella xylostella (diamondback moth) larva assessed as mortality measured after 72 hr by insect-dip method
Outline: (§2)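 Fourth-instar larvae immersed for 5 min in acetone solutions diluted with water, five concentrations. Larvae then held at 25 ± 1 °C under standard rearing. Usually 30 insects per dose, each treatment in triplicate, water-only control. Mortality read at 48 and 72 h and LC50 derived.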

[13] = tested on: Plutella xylostella; test: Contact toxicity in fourth-instar Plutella xylostella (diamondback moth) larva assessed as mortality measured after 48 hr by insect-dip method; outline: as §2
[14] = tested on: Spodoptera exigua; test: Contact toxicity in fourth-instar Spodoptera exigua assessed as mortality by topical application measured after 48 hr; conditions: read-out: LD50 (the source's name)
Outline: (§3)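 Topical application to fourth-instar larvae: 1.0 μL of acetone dilution at various concentrations placed on the thoracic tergite by automatic microapplicator. Larvae then returned to standard rearing. Acetone-only control, each treatment three times. Mortality calculated at 48 and 72 h and LC50 derived.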

[15] = tested on: Spodoptera exigua; test: Contact toxicity in fourth-instar Spodoptera exigua assessed as mortality by topical application measured after 72 hr; conditions: read-out: LD50 (the source's name); outline: as §3
[16] = tested on: Spodoptera exigua; test: Stomach toxicity in Spodoptera exigua in compound treated cabbage leaves assessed as mortality measured after 3 days by leaf-dip method; conditions: 72 h
Outline: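 Cabbage leaf disks (5 cm × 3 cm) dipped 3 s in test solution, air-dried, and placed singly in 80 cm³ boxes. Each disk given five third-instar larvae. Water- and acetone-treated leaves as controls, each treatment three times. Percentage mortality read at 3 days.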

[17] = tested on: Mythimna separata; test: Stomach toxicity in fourth-instar Mythimna separata (Oriental armyworm) larvae in compound treated corn leaves assessed as mortality at 2.5 mg/kg measured after 4 days; conditions: 96 h
[18] = tested on: Mythimna separata; test: Stomach toxicity in fourth-instar Mythimna separata (Oriental armyworm) larvae in compound treated corn leaves assessed as mortality at 5 mg/kg measured after 4 days; conditions: 96 h

Compound	mortality at 0.5 mg/kg [1] [%]	mortality at 1 mg/kg [2] [%]	mortality at 2 mg/kg [3] [%]	mortality at 10 mg/kg [4] [%]	mortality at 25 mg/kg [5] [%]	mortality at 50 mg/kg [6] [%]	mortality at 100 mg/kg [7] [%]	mortality at 200 mg/kg [8] [%]	LC95 [9] [µg/mL]	LC50 [9] [µg/mL]	Activity [10] [%]	Activity [11] [%]	LC50 [12] [µg/mL]	LC50 [13] [µg/mL]	LC50 [14] [µg/mL]	LC50 [15] [µg/mL]	LC50 [16] [µg/mL]	mortality at 2.5 mg/kg [17] [%]	mortality at 5 mg/kg [18] [%]
Cc1c(C(=O)NN(C(=O)c2ccccc2[N+](=O)[O-])C(C)(C)C)ccc2c1CC(C)O2 (stereo not given)	0	20	30	0	20	60	100	100	–	–	–	–	–	–	–	–	–	–	–
Cc1cc(C)cc(C(=O)N(NC(=O)c2ccc3c(c2C)OC(C)C3)C(C)(C)C)c1 (stereo not given) [FUXIAN]	50	100	100	100	100	100	100	100	147.78 (≈ 375 µM)	25.6 (≈ 64.8 µM)	60	60	304 (≈ 772 µM)	372 (≈ 943 µM)	59.6 (≈ 151 µM)	12.6 (≈ 31.9 µM)	5 (≈ 12.7 µM)	95	100
Cc1cc(C)cc(C(=O)N(NC(=O)c2ccc3c(c2C)CC(C)O3)C(C)(C)C)c1 (stereo not given)	10	10	80	95	100	100	100	100	271.89 (≈ 689 µM)	40.5 (≈ 103 µM)	50	70	81.4 (≈ 206 µM)	124 (≈ 314 µM)	190 (≈ 482 µM)	52.8 (≈ 134 µM)	12.7 (≈ 32.2 µM)	20	80
Cc1cc(C)cc(C(=O)N(NC(=O)c2ccc3c(c2C)CCCO3)C(C)(C)C)c1 [CHROMAFENOZIDE]	10	80	100	100	100	100	100	100	139.25 (≈ 353 µM)	18.6 (≈ 47.2 µM)	60	65	123 (≈ 312 µM)	236 (≈ 598 µM)	29.8 (≈ 75.5 µM)	14.9 (≈ 37.8 µM)	6.3 (≈ 16 µM)	80	100
Cc1c(C(=O)NN(C(=O)c2ccccc2Cl)C(C)(C)C)ccc2c1CC(C)O2 (stereo not given)	10	20	30	0	40	100	100	100	–	–	–	–	–	–	–	–	–	–	–
Cc1cccc(C(=O)N(NC(=O)c2ccc3c(c2C)CC(C)O3)C(C)(C)C)c1 (stereo not given)	–	0	0	100	100	100	100	100	–	–	–	–	–	–	–	–	–	0	15
Cc1c(C(=O)NN(C(=O)c2cc(Cl)cc(Cl)c2)C(C)(C)C)ccc2c1CC(C)O2 (stereo not given)	0	50	80	90	90	100	100	100	–	–	–	–	–	–	–	–	–	0	10
Cc1cc(C)cc(C(=O)N(NC(=O)c2ccc3c(c2Cl)CCCO3)C(C)(C)C)c1 [N'-TERT-BUTYL-N'-(3,5-DIMETHYLBENZOYL)-N-5-CHLORO-6-CHROMANECARBOHYDRAZIDE]	–	–	–	–	–	–	–	–	405.65 (≈ 978 µM)	55.6 (≈ 134 µM)	40	80	70.8 (≈ 171 µM)	113 (≈ 273 µM)	17.3 (≈ 41.7 µM)	11.7 (≈ 28.2 µM)	5.5 (≈ 13.3 µM)	–	–
Cc1c(C(=O)NN(C(=O)c2cccc(Cl)c2)C(C)(C)C)ccc2c1CC(C)O2 (stereo not given)	10	20	60	10	30	80	100	100	–	–	–	–	–	–	–	–	–	–	0
